Compound activity deposited in PubChem by several laboratories.
The list is not random: actives were taken first. Their share in the collection is about 4.1%.
MPTP inh = mitochondrial permeability transition pore inhibitors, primary screen, biochemical, isolated mouse mitochondria, absorbance; hit rate 1.4% among 360,000; inhibition, % at 10 µM; Ca2+ swelling absorbance, 30 min;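 active means inhibition of 50% or more, scaled per plate between neutral and stimulator controls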;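 further: 0% = DMSO wells given calcium and 100% = 1 mM EGTA wells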
MC4R barr agon = MC4R agonists recruiting beta-arrestin, primary screen, cell-based, luminescence, agonist arm of biased-ligand search; hit rate 0.98% among 360,000; U2OS MC4R beta-arrestin complementation; percent of melanotan II response, DMSO zero; activation, % at 8.9 µM;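 active means activation above a per-plate cutoff, the mean activation of sample wells on that plate plus 3 SD, cut at about 8% in these data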
Target sequence (P32245 whole entry, looked up): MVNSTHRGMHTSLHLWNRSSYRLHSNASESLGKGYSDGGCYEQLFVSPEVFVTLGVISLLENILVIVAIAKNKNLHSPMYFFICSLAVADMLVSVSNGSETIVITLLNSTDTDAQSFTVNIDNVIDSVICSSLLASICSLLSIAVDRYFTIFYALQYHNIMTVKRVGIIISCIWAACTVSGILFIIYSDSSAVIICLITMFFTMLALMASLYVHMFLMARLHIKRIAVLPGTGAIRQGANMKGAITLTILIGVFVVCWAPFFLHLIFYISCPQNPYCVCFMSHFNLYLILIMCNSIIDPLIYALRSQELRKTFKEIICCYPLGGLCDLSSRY
SMARCA2 act = SMARCA2 (BRM) function activators, primary screen, cell-based, luminescence, high throughput. MG213 cells, MMTV-luciferase reporter, dexamethasone, overnight. activation, % at 9.1 µM. hit rate 1% among 370,000. AID 652017, 2013; in the data active means activation above about 7.8%;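 further: 0% = vehicle wells and 100% = reference activator wells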
MC4R antagonist = MC4R antagonists of cAMP signaling, primary screen, cell-based, TR-FRET, antagonist arm of biased-ligand search; Melanocortin receptor 4 (Homo sapiens), P32245; MC4R-expressing cells, MTII-stimulated cAMP, LANCE TR-FRET; inhibition, % at 6.5 µM; hit rate 0.48% among 360,000; AID 540295, 2011;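 active means inhibition above its plate's cutoff, the mean of tested wells on that plate plus 3 SD, cut at about 29% in these data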;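 further: 0% = Melanotan II alone and 100% = Melanotan II plus saturating MCL0020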
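System: U2OS cells stably expressing human melanocortin 4 receptor (MC4R). Reagent: Melanotan II challenge after compound preincubation. Doses: 6.5 µM. Times: 30-min compound, 1-h challenge, 1-h detection, room temperature. Measured by: TR-FRET with Eu-cAMP and labeled anti-cAMP, 671 nm. Replicates: singlicate.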
ATG4B inh = ATG4B protease inhibitors, primary screen, biochemical, fluorescence, uHTS; Cysteine protease ATG4B (Homo sapiens), Q9Y4P1; hit rate 0.51% among 340,000; inhibition, % at 8.33 µM; ATG4B cleavage of LC3-PLA2, NBD-HPC fluorescence, 1 h; in the data active means inhibition above about 40%
Starred values were filed as active, the others as inactive; x = not tested or not shown; ! = not confirmed by another sample.

SMILES	MPTP inh	MC4R barr agon	SMARCA2 act	MC4R antagonist	ATG4B inh
Cc1cc(O)c(C=O)c2c1C(=O)Oc1c(CO)c(O)c3c(c1O2)C(O)OC3=O (stereo not given)	-2	0	x	-7	86*
COc1cc2c3nnc(-c4ccc(F)cc4)c-3cn(Cc3ccccc3)c2cc1OC	3	2	19*	5	-8
COc1ccc(CN2CCN(CC(O)Cn3c4ccccc4c4ccccc43)CC2)cc1 (stereo not given)	-4	9.5*	0	12	-12
COC(=O)C1=C(C)N(Cc2ccccc2C(F)(F)F)C(=NCc2ccc(C(F)(F)F)cc2)NC1c1ccccc1 (stereo not given)	x	x	-2	x	x
COc1cccc(NC2SC(=O)N(c3ccccc3)C2=O)c1 (stereo not given)	1	-1	8.0*	13	-3
CN(C)CCNC(=O)c1cc2c(s1)-c1ccc(Cl)cc1SC2	1	11*	-7	-1	1
CCOC(=O)C1CCCN(C(=O)c2ccc(S(=O)(=O)N3CCCC3)cc2)C1 (stereo not given)	1	-1	-2	-2	-4
CCOC(=O)c1[nH]c(C)c(C(=O)OCC(=O)N(C)C2CCS(=O)(=O)C2)c1C (stereo not given)	-2	8.3*	2	7	9
Cc1onc(-c2ccccc2Cl)c1C(=O)Oc1cc(N)n(S(=O)(=O)c2ccc(F)cc2)n1	3	1	-3	29*	3
N[C@@H](Cc1cc(I)c(Oc2cc(I)c(O)c(I)c2)c(I)c1)C(=O)O	x	x	x	x	45*
CCOC(=O)c1c(CSC(=N)N)n(C)c2cc(Br)c(OC(C)=O)cc12	0	-3	3	1	12
CCOC(=O)[C@@H]1CSCCS(=O)(=O)N1C(=O)[C@H](CC(C)C)NC(=O)OC(C)(C)C	x	x	-4	x	x
CCOc1cc(C(=O)CSc2nnc(CNc3ccc(Cl)cc3)o2)ccc1NC(=O)CC	3	40*	-6	3	-6
c1ccc(-c2csc3ncnc(NCCCN4CCOCC4)c23)cc1	6	0	-1	-10	4
C(=NNc1ccc2ccccc2n1)c1ccccn1	-1	x	4	x	x
COc1ccc(CN2C(=O)c3ccccc3C2c2nnnn2C(C)C)cc1OC (stereo not given)	-2	x	7.8*	x	x
CC(C)c1ccc(CN2CCC2(C)C(=O)Nc2cnc3ccccc3c2)cc1 (stereo not given)	1	0	-7	3	x
O=c1[nH]c(SCc2ccccc2Cl)nc2c1cnn2-c1ccccc1	2	9.3*	-2	-9	-3
COc1ccc(Cl)cc1C(=O)NC(=S)Nc1nc(C)cc(C)n1	1	0	6	-1	-5
COc1ccc(C[C@H]2CN3C(=NC[C@@H]3Cc3ccccc3)N2CCNC(=O)c2ccc(C)c(Br)c2)cc1	-1	23*	x	9	-13
CC(C)c1ccc(NC(=O)Nc2nc(C(N)CCc3ccccc3)cs2)cc1 (stereo not given)	5	-1	-13	24	x
Cc1ccc(NC(=S)NCc2cccs2)cc1	0	-2	0	0	0
Cc1ccc(Cn2cc(CN(C(C)(C)C)S(=O)(=O)c3ccc(F)cc3Br)nn2)cc1	x	x	-3	x	x
C[C@@H]1ON(C)[C@H]2C[C@H]3c4[nH]c5cccc(-c6ccc7c(c6)OCO7)c5c4CCN3C(=O)[C@@H]12	x	x	3	x	x
O=C(/C=C/c1ccccc1)NCCSCc1ccc(Cl)cc1	23	3	-2	7	-3
SMILES	MPTP inh	MC4R barr agon	SMARCA2 act	MC4R antagonist	ATG4B inh
CCC(=O)OC1(C)C(=O)C=C2C=C(c3ccsc3)OC=C2C1=O (stereo not given)	4	-2	x	-2	82*
CCCCC(=O)Nc1ccc(C(=O)Nc2nnc(COC)s2)cc1	0	-3	7.8*	-1	1
N[C@@H](Cc1cc(I)c(Oc2ccc(O)c(I)c2)c(I)c1)C(=O)O	0	0	-1	1	84*!
COCc1cc(C)c2c(N)c(C#N)sc2n1	1	-1	7.9*	2	-3
Cc1ccc(S(=O)(=O)N2CCC(=O)N(CCOCc3cccc(F)c3)CC2)cc1	0	8.4*	1	1	0
O=C(CN(c1ccc(Cl)cc1)S(=O)(=O)c1ccccc1)N1CCN(c2ccccc2)CC1	4	9.1*	-3	12	-3
COc1ccc(CCNC(=O)CSc2cn(Cc3cccc(C)c3)c3ccccc23)cc1OC	-2	0	0	13	-18
CCOC(=O)c1c(S(=O)(=O)Nc2ccc(C)cn2)c(C)n(C)c1C	-2	0	7.9*	1	1
O=C(CNc1cccc(Cl)c1)NNC(=S)NCc1ccccc1	2	-3	1	1	-6
O=C([C@@H]1C[C@H]1c1ccccc1)N1CCC(Oc2cccnc2)CC1	x	x	3	x	x
COC(=O)CSc1nnc(-c2ccc(NS(=O)(=O)c3ccc(Cl)s3)cc2)o1	x	x	-4	x	x
CCc1nnc(N/N=C/c2ccccc2Cl)n1N	1	-1	-3	0	-8
NC(=O)NCCC1=CCCCC1	0	-1	-1	4	1
Cc1noc(C)c1CSc1nc2ccccc2c(=O)n1-c1ccccc1	4	-1	0	-16	54*
C#CCOCCOCCOCCNc1nc(N2CCN(C(=O)CCCCCCCCCCNC(=O)[C@H](CCCCN)n3cc(CCO)nn3)CC2)nc(N2CCN(C(=O)CCCCCCCCCCNC(=O)[C@H](CCCN=C(N)N)n3cc(C[C@@H](C)CC)nn3)CC2)n1	-12	-2	x	78*	70*
CCOC(=O)CCSc1nc(-c2ccc3c(c2)OCO3)cc(C(F)(F)F)c1C#N	2	-2	-3	1	2
CC(=O)NC(Cc1ccc2c(c1)OCO2)C(=O)N1CCCC1 (stereo not given)	x	x	-1	x	x
CN1CCc2cc3c(c4c2[C@H]1[C@H](O)c1ccccc1-4)OCO3	0	-1	9.3*	-3	-9
CNc1ccccc1/C(O)=C(\C#N)C(=O)NCc1cccc2ccccc12	x	x	-1	x	x
Cc1ccc(S(=O)(=O)c2nc(S(C)(=O)=O)sc2N2CCC(C)CC2)cc1	-2	-4	7.8*	5	-5
Cc1cc(NS(=O)(=O)c2ccc(NC(=O)Cc3ccc(Cl)c(F)c3)cc2)no1	x	x	1	x	x
O=C(CCc1nc2sc3c(c2c(=O)[nH]1)CCCC3)Nc1cccc(Cl)c1	0	8.3*	0	-1	-6
CCn1nc(C)cc1C(=O)Sc1cccc(Cl)c1	-1	-1	-4	22	-2
CN(C)CCn1c2ccccc2c2nc3ccc([N+](=O)[O-])cc3cc21	-1	8.3*	4	-7	7
Cc1c(NCc2nc3ccccc3[nH]2)c(=O)n(-c2ccccc2)n1C	0	0	7.8*	-9	-12
Cc1[nH]c(=S)[nH]c(=O)c1Cc1c(O)ccc2ccccc12	1	-2	-2	9	0
CSc1ccc(C2C(C(=O)c3ccco3)=C(O)C(=O)N2c2nnc(SC)s2)cc1 (stereo not given)	-3	-2	0	33*	2
COc1ccc(/C=C/C(=O)OCC(=O)c2ccc3c(c2)NC(=O)CO3)cc1	1	13*	-2	9	-7
